Measurements of several laboratories.
Each line is one published result; the experiments were not run side by side.
Route: oral

Cc1noc(C)c1Cn1cc(N2C(=O)N(Cc3cccc(O)c3)C(C)(C)C2=O)cn1
concentration (male Sprague-Dawley rat; plasma; 100 mg/kg; 30 min; single dose): 2.6 ng/mL

COc1ccc2c(=O)n(C)c(-c3ccccc3)nc2c1
concentration (male Sprague-Dawley rat; brain; 30 mg/kg; 30 min; single dose): 20.4 ng/g

Cc1ccc(-c2cc(C(F)(F)F)nn2-c2ccc(S(N)(=O)=O)cc2)cc1
concentration (male Sprague-Dawley rat; blood; 20 mg/kg; 8 h): 11.1 µM

CCc1cc(-c2noc(-c3cc(OC)nc(C4CCCC4)c3)n2)cc(C)c1OC[C@@H](O)CO
concentration (Wistar rat; plasma; 0.3 mg/kg; 6 h; single dose): 12.7 ng/mL

CCOC(=O)[C@@]12C[C@@H]1[C@@H](n1ccc3c(NC)nc(C#Cc4ccc(Cl)s4)nc31)[C@H](O)[C@@H]2O
concentration (male Sprague-Dawley rat; plasma; 10 mg/kg; 15 min): 45.5 ng/mL

COc1nc(-c2cc(C)c(N[C@@H](C)c3cc(F)cc(F)c3)nn2)ccc1-n1cnc(C)c1
concentration (male Sprague-Dawley rat; CSF; 25 mg/kg; 4 h; multiple doses, once daily): 76.6 ng/mL

COc1cccc(-c2n[nH]c(SCc3ccccn3)n2)c1OC
concentration (male Sprague-Dawley rat; plasma; 10 mg/kg; 30 min; single dose): 21400 ng/mL

Cc1noc(C)c1Cn1cc(N2C(=O)CN(Cc3cccc(O)c3)C2=O)cn1
concentration (male Sprague-Dawley rat; plasma; 30 mg/kg; 2 h): 16.5 ng/mL
